How the values were obtained:
[1] = Terminal liver 5A1MQ concentration in DIO mice; type: in vivo, mouse; conditions: high-dose 32 mg/kg/day SC, ~1–2 h post-dosing on Day 30
Outline: (§1)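 On day 30, obese HFD mice were dosed (saline, 10 or 32 mg/kg/day SC) 1 h before euthanasia, fasted 4 h, and killed by CO2. Left liver lobe cut into ~30 mg sections, flash-frozen, and assayed by LC-MS/MS for test compound and 1-MNA. Quantitation limit 1 ng/mL.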

[2] = Solubility in aqueous and simulated gastric fluids; type: physicochemical
DIO mice [3] = assay: Efficacy of 5A1MQ in DIO mice: body weight, whole-body composition, food intake; type: in vivo, mouse; conditions: for absolute fat mass gain: by study termination, control 4.7 g
Outline: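 Male C57BL/6 mice (~18 weeks) kept on HFD for ≥12 weeks, singly housed, stabilised at ~40–50 g. After handling and 3 days of sham saline SC injections, randomised by baseline body composition (n=8/group). Saline, 10 or 32 mg/kg/day SC once daily at 4–5 PM for 30 days. Weight and food intake measured twice weekly; EchoMRI on days −1, 8, 15, 23, 29. Two-way repeated-measures ANOVA with FDR correction; ANCOVA with body weight covariate; mean ± SEM.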

1-MNA = assay: Terminal liver 1-MNA level in DIO mice; type: in vivo, mouse; conditions: high-dose 32 mg/kg/day SC, ~1–2 h post-dosing on Day 30
Outline: as §1

mouse NNMT = molecular target: T1, mouse NNMT (Mus musculus, UniProt O55239); assay: In vitro biochemical assay against mouse NNMT enzyme
T1 sequence (O55239 1-264): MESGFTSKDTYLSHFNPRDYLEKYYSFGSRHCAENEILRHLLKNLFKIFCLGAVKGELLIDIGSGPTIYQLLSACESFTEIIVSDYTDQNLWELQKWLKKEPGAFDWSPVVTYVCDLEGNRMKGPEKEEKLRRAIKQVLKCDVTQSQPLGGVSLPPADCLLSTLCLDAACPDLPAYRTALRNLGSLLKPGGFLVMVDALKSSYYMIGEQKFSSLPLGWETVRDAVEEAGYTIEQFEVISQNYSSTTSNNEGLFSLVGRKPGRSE

[4] = Acute and repeat SC dosing plasma PK in mice; type: in vivo, mouse; conditions: for Cmax: plasma
Outline: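 Male C57BL/6 mice (18–20 weeks), non-fasted, on certified chow, group-housed. Acute arm (n=6): single 25 mg/kg SC. Repeat arm (n=12): 25 mg/kg SC once daily for 5 days. Plasma stored at −70°C and assayed by LC-MS/MS. Mean ± SD.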

DIO mice [5] = assay: Oral glucose tolerance test; type: in vivo, mouse; conditions: Day 21, high-dose 32 mg/kg/day SC vs control and low-dose
Outline: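 Performed on day 21 in obese HFD mice dosed daily SC (saline, 10 or 32 mg/kg/day). After fed-state bleed, mice fasted 4 h, receiving their treatment at 3 h of fasting. One hour post-dose, 2 g/kg oral glucose bolus. Blood glucose at 0, 15, 30, 60 and 120 min; plasma insulin at 0 and 15 min.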

[6] = molecular target: T2, monoamine oxidase-A (MAO-A) (Homo sapiens, UniProt P21397); assay: Cerep panel: MAO-A inhibition; type: biochemical; conditions: 10 μM
T2 sequence (P21397 1-527): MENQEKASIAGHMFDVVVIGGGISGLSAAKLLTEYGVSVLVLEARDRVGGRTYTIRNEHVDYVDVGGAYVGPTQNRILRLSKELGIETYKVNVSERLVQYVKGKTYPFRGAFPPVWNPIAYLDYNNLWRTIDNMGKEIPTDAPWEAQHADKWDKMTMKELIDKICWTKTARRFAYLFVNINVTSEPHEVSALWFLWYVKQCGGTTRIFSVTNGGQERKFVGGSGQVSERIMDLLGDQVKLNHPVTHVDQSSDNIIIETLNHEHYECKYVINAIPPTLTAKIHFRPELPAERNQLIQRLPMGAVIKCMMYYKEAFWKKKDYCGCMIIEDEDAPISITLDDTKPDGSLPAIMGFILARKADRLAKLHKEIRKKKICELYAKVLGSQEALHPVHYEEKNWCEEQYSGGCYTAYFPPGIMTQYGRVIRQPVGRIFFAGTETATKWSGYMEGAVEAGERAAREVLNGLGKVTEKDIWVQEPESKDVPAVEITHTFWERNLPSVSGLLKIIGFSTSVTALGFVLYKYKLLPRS

[7] = Acute oral dosing plasma PK in mice; type: in vivo, mouse
Outline: (§2)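 Male C57BL/6 mice (~8 weeks) fasted ~12 h before dosing; food returned 4 h post-dose. Single dose at 5 mg/kg IV (n=3) or 30 mg/kg PO (n=3). Saphenous cross-sampling at 0.0833 h (IV only), 0.25, 0.5, 1, 2, 4, 8, 12 h (PO only) and 24 h. K2EDTA plasma stored at −70°C, then LC-MS/MS. Mean ± SD.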

DIO mice [8] = assay: Non-fasted; type: in vivo, mouse
Outline: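 HFD-fed obese male C57BL/6 mice (n=8/group) received saline, 10 or 32 mg/kg/day SC once daily. Tail blood was taken noon–1 PM without fasting on days −7, 0, 7, 14, 21 and 28. Glucose read by test strip; plasma insulin by ELISA. Change expressed from Day 0 baseline.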

[9] = Mouse plasma protein binding; type: in vitro ADME
[10] = system: Cerep panel of major receptors, enzymes, and uptake transporter proteins; assay: Cerep off-target panel; conditions: 10 μM
[11] = Acute intravenous dosing plasma PK in mice; type: in vivo, mouse; conditions: IV 5 mg/kg
Outline: as §2

[12] = Tissue distribution of 5A1MQ after repeat SC dosing in mice; type: in vivo, mouse
Outline: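 Male C57BL/6 mice (18–20 weeks) given 25 mg/kg SC once daily for 5 days. On day 5, subsets (n=3/timepoint) bled by cardiac puncture at 1, 4 and 8 h post-dose. Epididymal white fat, liver and quadriceps collected terminally and stored at −70°C. Plasma and tissue levels measured by LC-MS/MS; tissue-to-plasma ratios derived.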

[13] = Metabolic stability in cryopreserved mouse hepatocytes; type: in vitro ADME
DIO mice [14] = assay: Terminal serum chemistry and complete blood count in DIO mice; type: in vivo, mouse
Outline: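 Day-30 cardiac-puncture blood (~700 μL) from obese HFD mice given saline, 10 or 32 mg/kg/day SC daily. Mice were dosed 1 h before CO2 euthanasia after a 4 h fast. 300 μL used for complete blood count; 150 μL for serum chemistry (TG, ALT, AST, ketones, CK, LDH, lipids). Some endpoints analysed by Kruskal-Wallis test.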

DIO mice [15] = assay: Terminal liver weight, histopathology, F4/80 and liver triglycerides in DIO mice; type: in vivo, mouse
Outline: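 Terminal day-30 livers from obese HFD mice treated daily SC (saline, 10 or 32 mg/kg/day; dosed 1 h pre-sacrifice, 4 h fast). Whole liver weighed. Left-lobe sections flash-frozen for triglyceride assay or formalin-fixed, paraffin-embedded for H&E and F4/80 IHC. Outputs: steatosis, inflammation, ballooning and NAS scores; hepatocyte count; cross-sectional area; F4/80-stained area by image analysis.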

[16] = SC 25 mg/kg once-daily for 5 days
[17] = SC 25 mg/kg single (acute) dose
[18] = SC 25 mg/kg once-daily x5, 1 h post-dose
[19] = SC 25 mg/kg once-daily x5, 8 h post-dose
[20] = statistically significant only at the low dose (p<0.05 vs control)

- liver concentration of 5A1MQ [1]: 28.5 ng/g
- solubility ([2]; phosphate buffered saline): > 100 mg/mL
- solubility ([2]; simulated gastric fluids): > 10 mg/mL
- mouse NNMT IC50 (mouse NNMT): 0.078 µg/mL
- Plasma AUC0-∞ [4, 16]: 4,687 ng*h/mL
- Tmax [4, 16]: ~ 15 minutes
- estimated terminal half-life (T1/2) [4, 16]: 12.8 h
- Cmax [4, 16]: 5,130 ng/mL
- Plasma AUC0-∞ [4, 17]: 7,031 ng*h/mL
- estimated terminal half-life (T1/2) [4, 17]: 13.3 h
- Tmax ([4]; SC 25 mg/kg single dose): ~ 15 minutes
- Cmax ([4]; SC 25 mg/kg single dose): 7,010 ng/mL
- inhibition of monoamine oxidase-A (MAO-A) [6]: 67.4%
- Tmax ([7]; PO 30 mg/kg): 4 h
- estimated terminal half-life ([7]; PO 30 mg/kg): 14.8 h
- oral bioavailability ([7]; PO 30 mg/kg vs IV 5 mg/kg): 3.5%
- AUC0-∞ ([7]; PO 30 mg/kg, plasma): 224 ng·h/mL
- Cmax ([7]; PO 30 mg/kg, plasma): 14.5 ng/mL
- mouse plasma protein binding (Fb) [9]: 7%
- activity against Cerep panel targets (all except MAO-A) [10]: no significant activity
- plasma clearance [11]: 101 mL/min/kg
- terminal half-life [11]: 6.3 h
- steady-state volume of distribution ([11]; estimated): 39 L/kg
- AUC0-∞ ([11]; plasma): 825 ng·h/mL
- Cmax ([11]; plasma): 2,009 ng/mL
- EWAT-to-plasma ratio [12, 18]: 1.4
- liver-to-plasma ratio [12, 18]: 0.09
- mean total exposure level in liver [12, 18]: 83 ng/ng
- muscle-to-plasma ratio [12, 18]: 2.2
- EWAT-to-plasma ratio [12, 19]: 31.1
- liver-to-plasma ratio [12, 19]: 1.4
- muscle-to-plasma ratio [12, 19]: 17.0
- clearance [13]: 57.9 mL/min/kg
- half-life (T1/2) [13]: < 7 min
Structure (SMILES): C[n+]1cccc2c(N)cccc21 [5A1MQ, 5-amino-1-methylquinolium]
- longitudinal lean mass (DIO mice [3]; 10 and 32 mg/kg/day SC): no significant main treatment effect
- food intake (DIO mice [3]; 10 and 32 mg/kg/day SC, treatment effect): no main effect
- absolute fat mass gain (DIO mice [3]; high-dose 32 mg/kg/day SC): 1.3 g
- absolute fat mass gain (DIO mice [3]; low-dose 10 mg/kg/day SC): 4.7 g
- mean reduction in 1-MNA level in the liver relative to controls (1-MNA): 39%
- OGTT circulating glucose levels at 15- and 30-min post-bolus glucose (DIO mice [5]): significantly decreased
- OGTT plasma insulin at 15 min post-glucose loading (DIO mice [5]; p<0.0001): suppressed
- weekly fed-state blood glucose (DIO mice [8]; 10 and 32 mg/kg/day SC): did not alter
- fed-state plasma insulin decrease from baseline (Day 0) to Day 28 (DIO mice [8]; high-dose 32 mg/kg/day SC, control increased by 112%): 9%
- fed-state plasma insulin increase from baseline (Day 0) to Day 28 (DIO mice [8]; low-dose 10 mg/kg/day SC, control increased by 112%): 46%
- decrease in monocytes vs control (DIO mice [14]; high-dose 32 mg/kg/day SC, p<0.001): 50%
- decrease in lymphocytes vs control (DIO mice [14]; high-dose 32 mg/kg/day SC, p<0.05): 31%
- serum ketone body levels (DIO mice [14]; p<0.0001 high dose vs control): dose-dependently decreased
- serum ALT (DIO mice [14]; p<0.001 high-dose vs control): dose-related decreases
- serum TG levels (DIO mice [14]; p<0.01 high-dose vs control): significantly lower
- serum AST (DIO mice [14]; p<0.01 low-dose vs control): dose-related decreases
- total white blood cell count (DIO mice [14]; p<0.05 high-dose vs control): significantly reduced
- serum CK (DIO mice [14]; [20]): significantly lowered
- serum LDH (DIO mice [14]; [20]): significantly lowered
- hepatocyte cell count (DIO mice [15]; 10 and 32 mg/kg/day SC, p<0.0001): significant main effects of treatment
- NAFLD activity score (NAS) (DIO mice [15]; 10 and 32 mg/kg/day SC, p<0.0001 high dose vs control): dose-dependent improvement
- whole-liver cross-sectional area (DIO mice [15]; 10 and 32 mg/kg/day SC, p=0.0015): significant main effects of treatment
- liver TG levels (DIO mice [15]; 10 and 32 mg/kg/day SC, p=0.0169): significantly reduced
- liver F4/80 signal (macrophage marker) (DIO mice [15]; high-dose 32 mg/kg/day SC vs control, p<0.05): significantly lowered
- terminal liver weight (DIO mice [15]; high-dose 32 mg/kg/day SC, control average 2.1 g): 1.4 g
- reduction in microvesicular steatosis compared to controls (DIO mice [15]; high-dose 32 mg/kg/day SC, p<0.01): 73%
- liver lobular inflammation (DIO mice [15]; p<0.01 high dose vs control): significantly reduced
- hepatocellular ballooning (DIO mice [15]; p<0.05 high dose vs control): significantly reduced

— publication PMC11622326 (Diabetes, obesity & metabolism, 2024)
